Data from ChEMBL document CHEMBL3351764, “Design, synthesis and biological activity of flavonoid derivatives as selective agonists for neuromedin U 2 receptor” (Bioorg Med Chem, 2014).
Activity calls are given as the source filed them. No cut-off for these calls is given here.

Key:
Neuromedin-U receptor 2 = Neuromedin-U receptor 2 (Homo sapiens, UniProt Q9GZQ4); experiment: Agonist activity at human NMU2R transfected in HEK293 cells after 7 hrs by luciferase reporter gene assay; format: cell-based
Summary of the method: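 HEK-293 cells were stably co-transfected with a reporter gene construct and human NMU2R cDNA in pcDNA3.1(+), maintained under G418 selection at 37 °C in 5% CO2, then seeded and incubated overnight. Compounds were added at various concentrations for 7 h at 37 °C, followed by Bright-Glo luciferase read-out. Forskolin and NMU served as positive controls. EC50 was fitted by four-parameter logistic regression; means ± SEM of three independent experiments.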

[1] = target: Adrenocorticotropic hormone receptor (Homo sapiens) (UniProt Q01718); experiment: Agonist activity at human MC2 receptor at 100 uM to 5 mM
[2] = target: Melanocortin receptor 3 (Homo sapiens) (UniProt P41968); experiment: Agonist activity at human MC3 receptor at 100 uM to 5 mM
[3] = target: Melanocortin receptor 3 (Mus musculus) (UniProt P33033); experiment: Agonist activity at mouse MC3 receptor at 100 uM to 5 mM
[4] = target: Melanocortin receptor 4 (Mus musculus) (UniProt P56450); experiment: Agonist activity at mouse MC4 receptor at 100 uM to 5 mM
[5] = target: Melanocortin receptor 5 (Mus musculus) (UniProt P41149); experiment: Agonist activity at mouse MC5 receptor at 100 uM to 5 mM
[6] = target: T1, Neuromedin-U receptor 1 (Homo sapiens) (UniProt Q9HB89); experiment: Agonist activity at human NMU1 receptor at 100 uM to 5 mM
T1 sequence (whole entry): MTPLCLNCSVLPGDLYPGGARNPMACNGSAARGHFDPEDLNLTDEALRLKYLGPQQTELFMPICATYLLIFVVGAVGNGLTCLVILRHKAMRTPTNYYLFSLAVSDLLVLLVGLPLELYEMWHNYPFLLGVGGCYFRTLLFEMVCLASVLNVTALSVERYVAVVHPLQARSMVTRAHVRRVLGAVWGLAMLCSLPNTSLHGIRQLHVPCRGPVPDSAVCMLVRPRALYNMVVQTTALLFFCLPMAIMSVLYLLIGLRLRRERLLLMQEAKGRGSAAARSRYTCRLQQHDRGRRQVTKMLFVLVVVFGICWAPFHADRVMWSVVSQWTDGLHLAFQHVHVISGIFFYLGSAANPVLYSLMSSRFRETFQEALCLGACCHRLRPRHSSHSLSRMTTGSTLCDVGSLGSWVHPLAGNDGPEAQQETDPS

[7] = target: D(1A) dopamine receptor (Homo sapiens) (UniProt P21728); experiment: Agonist activity at human D1 receptor at 100 uM to 5 mM
[8] = target: D(1B) dopamine receptor (Homo sapiens) (UniProt P21918); experiment: Agonist activity at human D5 receptor at 100 uM to 5 mM
[9] = target: T2, Adenosine receptor A1 (Homo sapiens) (UniProt P30542); experiment: Agonist activity at human A1 receptor at 100 uM to 5 mM
T2 sequence (whole entry): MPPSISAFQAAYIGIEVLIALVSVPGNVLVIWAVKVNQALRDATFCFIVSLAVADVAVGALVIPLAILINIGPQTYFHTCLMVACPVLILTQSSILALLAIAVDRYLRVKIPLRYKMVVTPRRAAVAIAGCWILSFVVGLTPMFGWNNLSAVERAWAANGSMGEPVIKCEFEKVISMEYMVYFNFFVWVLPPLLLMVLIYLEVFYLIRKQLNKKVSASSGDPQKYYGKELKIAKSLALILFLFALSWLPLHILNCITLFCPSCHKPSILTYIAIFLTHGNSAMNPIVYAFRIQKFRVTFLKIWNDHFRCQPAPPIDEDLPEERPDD

[10] = target: Adenosine receptor A2a (Homo sapiens) (UniProt P29274); experiment: Agonist activity at human A2a receptor at 100 uM to 5 mM
[11] = target: T3, Adenosine receptor A3 (Homo sapiens) (UniProt P0DMS8); experiment: Agonist activity at human A3 receptor at 100 uM to 5 mM
T3 sequence (whole entry): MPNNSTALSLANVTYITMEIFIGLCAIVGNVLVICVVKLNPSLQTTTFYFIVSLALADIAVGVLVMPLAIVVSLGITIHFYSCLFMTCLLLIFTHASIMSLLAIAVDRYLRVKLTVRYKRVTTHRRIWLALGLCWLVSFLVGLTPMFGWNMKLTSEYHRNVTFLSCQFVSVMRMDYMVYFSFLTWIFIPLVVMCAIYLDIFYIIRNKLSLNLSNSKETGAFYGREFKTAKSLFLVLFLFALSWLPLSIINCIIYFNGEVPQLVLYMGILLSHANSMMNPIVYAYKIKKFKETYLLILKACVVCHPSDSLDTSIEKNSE

[12] = target: T4, C5a anaphylatoxin chemotactic receptor 1 (Homo sapiens) (UniProt P21730); experiment: Agonist activity at human C5a receptor at 100 uM to 5 mM
T4 sequence (whole entry): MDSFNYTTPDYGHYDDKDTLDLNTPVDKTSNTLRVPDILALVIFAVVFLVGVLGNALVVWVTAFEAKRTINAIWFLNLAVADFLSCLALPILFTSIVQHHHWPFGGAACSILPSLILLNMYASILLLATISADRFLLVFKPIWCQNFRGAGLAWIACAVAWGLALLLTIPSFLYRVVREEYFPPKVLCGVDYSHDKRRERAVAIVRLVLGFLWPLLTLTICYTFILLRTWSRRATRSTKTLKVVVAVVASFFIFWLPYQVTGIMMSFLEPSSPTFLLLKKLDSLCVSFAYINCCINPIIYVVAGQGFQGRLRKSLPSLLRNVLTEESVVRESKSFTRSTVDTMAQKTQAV

[13] = target: T5, Neuropeptide Y receptor type 5 (Homo sapiens) (UniProt Q15761); experiment: Agonist activity at human NPY5 receptor at 100 uM to 5 mM
T5 sequence (whole entry): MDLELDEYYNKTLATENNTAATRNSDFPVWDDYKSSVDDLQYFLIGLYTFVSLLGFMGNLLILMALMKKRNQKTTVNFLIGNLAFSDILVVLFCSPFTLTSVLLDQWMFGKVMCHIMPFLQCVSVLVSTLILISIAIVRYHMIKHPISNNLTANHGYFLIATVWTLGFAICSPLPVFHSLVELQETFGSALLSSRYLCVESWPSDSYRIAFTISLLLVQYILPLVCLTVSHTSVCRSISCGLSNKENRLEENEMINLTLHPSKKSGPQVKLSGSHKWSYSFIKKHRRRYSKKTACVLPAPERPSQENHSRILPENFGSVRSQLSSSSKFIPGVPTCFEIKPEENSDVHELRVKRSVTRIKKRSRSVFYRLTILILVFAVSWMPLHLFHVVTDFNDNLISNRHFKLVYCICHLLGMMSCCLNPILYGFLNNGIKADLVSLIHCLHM

[14] = target: Glucagon receptor (Homo sapiens) (UniProt P47871); experiment: Agonist activity at human Glu receptor at 100 uM to 5 mM
Chain of Glucagon receptor (Homo sapiens) (P47871 whole entry): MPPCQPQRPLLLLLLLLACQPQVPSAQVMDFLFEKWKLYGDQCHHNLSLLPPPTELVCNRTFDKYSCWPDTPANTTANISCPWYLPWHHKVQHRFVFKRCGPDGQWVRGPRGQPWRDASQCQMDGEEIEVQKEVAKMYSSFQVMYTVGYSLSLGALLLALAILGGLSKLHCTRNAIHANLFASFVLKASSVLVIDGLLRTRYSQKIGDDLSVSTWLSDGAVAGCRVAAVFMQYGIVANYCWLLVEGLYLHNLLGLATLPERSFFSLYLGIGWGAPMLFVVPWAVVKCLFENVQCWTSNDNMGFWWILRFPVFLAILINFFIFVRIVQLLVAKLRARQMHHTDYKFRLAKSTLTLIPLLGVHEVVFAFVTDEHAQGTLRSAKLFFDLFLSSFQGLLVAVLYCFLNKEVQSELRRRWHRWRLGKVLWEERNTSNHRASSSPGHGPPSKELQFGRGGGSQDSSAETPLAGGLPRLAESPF

Chain of Melanocortin receptor 5 (Mus musculus) (P41149 whole entry): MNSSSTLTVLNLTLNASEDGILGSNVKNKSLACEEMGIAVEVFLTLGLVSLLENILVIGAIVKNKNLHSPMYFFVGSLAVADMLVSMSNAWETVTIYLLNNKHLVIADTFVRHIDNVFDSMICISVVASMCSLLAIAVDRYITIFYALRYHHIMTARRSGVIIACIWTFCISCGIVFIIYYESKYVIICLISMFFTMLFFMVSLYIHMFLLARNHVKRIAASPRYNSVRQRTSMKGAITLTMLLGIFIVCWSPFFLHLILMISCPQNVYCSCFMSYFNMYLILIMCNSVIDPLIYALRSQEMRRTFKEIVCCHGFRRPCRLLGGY
Chain of Adenosine receptor A2a (Homo sapiens) (P29274 whole entry): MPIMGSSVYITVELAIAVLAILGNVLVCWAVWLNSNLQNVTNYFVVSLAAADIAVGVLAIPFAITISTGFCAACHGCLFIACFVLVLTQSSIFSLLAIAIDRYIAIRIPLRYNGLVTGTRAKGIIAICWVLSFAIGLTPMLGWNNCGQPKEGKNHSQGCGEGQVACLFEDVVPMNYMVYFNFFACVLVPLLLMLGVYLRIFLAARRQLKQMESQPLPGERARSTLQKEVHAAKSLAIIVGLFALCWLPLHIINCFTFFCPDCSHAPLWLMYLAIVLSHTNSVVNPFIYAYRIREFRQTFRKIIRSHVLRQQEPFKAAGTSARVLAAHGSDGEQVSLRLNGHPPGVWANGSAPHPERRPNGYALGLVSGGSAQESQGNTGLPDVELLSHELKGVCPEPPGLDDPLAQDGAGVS
Chain of Melanocortin receptor 3 (Homo sapiens) (P41968 whole entry): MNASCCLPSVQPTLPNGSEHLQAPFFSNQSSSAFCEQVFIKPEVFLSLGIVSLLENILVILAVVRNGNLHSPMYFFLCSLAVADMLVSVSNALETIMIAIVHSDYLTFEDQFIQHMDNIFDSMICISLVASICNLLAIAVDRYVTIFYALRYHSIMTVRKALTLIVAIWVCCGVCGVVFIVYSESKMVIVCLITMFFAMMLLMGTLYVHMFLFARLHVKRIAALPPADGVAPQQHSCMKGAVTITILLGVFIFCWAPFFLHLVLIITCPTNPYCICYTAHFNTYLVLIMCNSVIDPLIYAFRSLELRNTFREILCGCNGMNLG
Chain of D(1A) dopamine receptor (Homo sapiens) (P21728 whole entry): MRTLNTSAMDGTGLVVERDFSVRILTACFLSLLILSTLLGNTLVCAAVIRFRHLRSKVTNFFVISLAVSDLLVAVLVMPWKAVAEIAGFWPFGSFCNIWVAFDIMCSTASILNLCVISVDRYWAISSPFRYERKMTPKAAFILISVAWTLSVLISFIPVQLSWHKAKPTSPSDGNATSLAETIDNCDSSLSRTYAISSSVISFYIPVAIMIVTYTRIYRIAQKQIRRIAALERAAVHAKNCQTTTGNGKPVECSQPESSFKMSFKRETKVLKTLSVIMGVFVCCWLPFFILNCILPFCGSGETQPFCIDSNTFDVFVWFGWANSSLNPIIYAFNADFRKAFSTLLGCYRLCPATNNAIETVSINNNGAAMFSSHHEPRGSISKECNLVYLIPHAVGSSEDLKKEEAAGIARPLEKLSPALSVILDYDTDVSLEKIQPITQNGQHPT
Chain of Adrenocorticotropic hormone receptor (Homo sapiens) (Q01718 whole entry): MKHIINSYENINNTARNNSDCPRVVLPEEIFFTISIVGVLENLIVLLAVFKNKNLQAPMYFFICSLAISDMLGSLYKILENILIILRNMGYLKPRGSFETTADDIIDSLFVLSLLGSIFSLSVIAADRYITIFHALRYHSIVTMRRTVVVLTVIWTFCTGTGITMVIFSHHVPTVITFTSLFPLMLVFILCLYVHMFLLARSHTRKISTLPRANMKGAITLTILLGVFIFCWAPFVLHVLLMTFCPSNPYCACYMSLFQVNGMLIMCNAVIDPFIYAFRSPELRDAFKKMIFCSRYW
Chain of D(1B) dopamine receptor (Homo sapiens) (P21918 whole entry): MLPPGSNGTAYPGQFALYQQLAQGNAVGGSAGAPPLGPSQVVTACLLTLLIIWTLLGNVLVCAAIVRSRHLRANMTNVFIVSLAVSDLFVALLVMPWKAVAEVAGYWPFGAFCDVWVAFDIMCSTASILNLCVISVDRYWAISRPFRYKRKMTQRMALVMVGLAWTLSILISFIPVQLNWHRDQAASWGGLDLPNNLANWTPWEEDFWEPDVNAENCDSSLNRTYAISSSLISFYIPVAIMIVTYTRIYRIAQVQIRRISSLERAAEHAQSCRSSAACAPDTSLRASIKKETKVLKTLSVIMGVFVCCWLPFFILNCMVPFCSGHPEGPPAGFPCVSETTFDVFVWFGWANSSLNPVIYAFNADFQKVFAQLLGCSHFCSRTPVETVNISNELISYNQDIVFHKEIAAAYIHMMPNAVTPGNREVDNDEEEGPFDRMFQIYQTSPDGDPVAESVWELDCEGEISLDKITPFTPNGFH
Chain of Melanocortin receptor 4 (Mus musculus) (P56450 whole entry): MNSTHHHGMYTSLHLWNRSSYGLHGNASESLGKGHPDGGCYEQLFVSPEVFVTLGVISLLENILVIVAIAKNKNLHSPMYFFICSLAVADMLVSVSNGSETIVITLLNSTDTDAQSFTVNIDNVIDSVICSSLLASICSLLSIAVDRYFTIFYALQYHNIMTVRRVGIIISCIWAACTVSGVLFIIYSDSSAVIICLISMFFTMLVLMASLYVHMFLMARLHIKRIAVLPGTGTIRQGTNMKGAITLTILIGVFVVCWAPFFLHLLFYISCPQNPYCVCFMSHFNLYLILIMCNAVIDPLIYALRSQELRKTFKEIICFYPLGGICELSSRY
Chain of Neuromedin-U receptor 2 (Q9GZQ4 whole entry): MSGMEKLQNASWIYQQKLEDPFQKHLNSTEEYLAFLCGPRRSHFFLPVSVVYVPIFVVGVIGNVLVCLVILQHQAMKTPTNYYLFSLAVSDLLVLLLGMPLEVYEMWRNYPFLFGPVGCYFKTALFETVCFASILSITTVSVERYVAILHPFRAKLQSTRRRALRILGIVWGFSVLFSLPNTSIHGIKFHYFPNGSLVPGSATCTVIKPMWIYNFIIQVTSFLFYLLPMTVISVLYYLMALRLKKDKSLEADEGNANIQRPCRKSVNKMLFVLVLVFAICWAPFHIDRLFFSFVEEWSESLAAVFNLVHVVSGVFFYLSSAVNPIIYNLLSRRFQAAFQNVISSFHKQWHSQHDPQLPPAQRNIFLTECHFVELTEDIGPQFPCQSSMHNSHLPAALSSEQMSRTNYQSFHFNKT
Chain of Melanocortin receptor 3 (Mus musculus) (P33033 whole entry): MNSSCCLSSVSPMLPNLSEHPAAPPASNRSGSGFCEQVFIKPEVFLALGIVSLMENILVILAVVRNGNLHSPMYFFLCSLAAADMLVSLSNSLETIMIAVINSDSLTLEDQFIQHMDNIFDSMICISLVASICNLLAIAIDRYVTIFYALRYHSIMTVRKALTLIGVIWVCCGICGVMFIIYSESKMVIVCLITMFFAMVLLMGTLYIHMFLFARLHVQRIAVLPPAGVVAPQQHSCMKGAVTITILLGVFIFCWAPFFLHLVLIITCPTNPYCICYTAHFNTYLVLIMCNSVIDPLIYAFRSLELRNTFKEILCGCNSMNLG

SMILES	EC50 (Neuromedin-U receptor 2; hek293)	Activity [1]	Activity [2]	Activity [3]	Activity [4]	Activity [5]	Activity [6]	Activity [7]	Activity [8]	Activity [9]	Activity [10]	Activity [11]	Activity [12]	Activity [13]	Activity [14]	EC50 (Neuromedin-U receptor 2; read-out: EC50) [µM]
O=c1c(O)c(-c2c(F)cccc2Cl)oc2ccccc12	Not Active	inactive	inactive	inactive	inactive	inactive	inactive	inactive	inactive	inactive	inactive	inactive	inactive	inactive	inactive	–
O=c1cc(-c2ccc(Cl)cc2Cl)oc2ccccc12	Not Active	inactive	inactive	inactive	inactive	inactive	inactive	inactive	inactive	inactive	inactive	inactive	inactive	inactive	inactive	–
Fc1ccccc1C1C=Cc2ccccc2O1 (racemic)	Not Active	inactive	inactive	inactive	inactive	inactive	inactive	inactive	inactive	inactive	inactive	inactive	inactive	inactive	inactive	–
COc1cccc(-c2oc3ccccc3c(=O)c2O)c1	Not Active	inactive	inactive	inactive	inactive	inactive	inactive	inactive	inactive	inactive	inactive	inactive	inactive	inactive	inactive	–
O=c1c(OCCO)c(-c2cc(Br)ccc2F)oc2ccccc12	–	inactive	inactive	inactive	inactive	inactive	inactive	inactive	inactive	inactive	inactive	inactive	inactive	inactive	inactive	47
O=c1c(O)c(-c2cccc(Cl)c2)oc2ccccc12	Not Active	inactive	inactive	inactive	inactive	inactive	inactive	inactive	inactive	inactive	inactive	inactive	inactive	inactive	inactive	–
Clc1ccc(C2C=Cc3ccccc3O2)c(Cl)c1 (racemic)	Not Active	inactive	inactive	inactive	inactive	inactive	inactive	inactive	inactive	inactive	inactive	inactive	inactive	inactive	inactive	–
